Source: ChEMBL document CHEMBL1148330, “Synthesis and biological evaluation of 14-alkoxymorphinans. 21. Novel 4-alkoxy and 14-phenylpropoxy derivatives of the mu opioid receptor antagonist cyprodime” (J Med Chem, 2004)

Columns and labels:
[1] = species: Rattus norvegicus; test: Selectivity ratio of binding affinities between kappa opioid receptors and mu opioid receptors in rat brain membranes; type: cell membranes
Summary of the method: (§1)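 Competitive radioligand binding in rat brain membranes: [3H]DAMGO (µ), [3H][Ile5,6]deltorphin II (δ), [3H]U69,593 (κ). Ki reported as mean ± SEM. Selectivity ratios are Ki δ/Ki µ and Ki κ/Ki µ.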

[2] = target: Kappa-type opioid receptor (Rattus norvegicus, UniProt P34975); test: Binding affinity determined by displacing [3H]U69,593 from Opioid receptor kappa 1 in rat brain membranes; type: cell membranes; summary of the method: as §1
[3] = target: Opioid receptors; mu & delta (Rattus norvegicus) (UniProt P33533+P33535); test: Selectivity ratio of binding affinities between delta opioid receptors and mu opioid receptors in rat brain membranes; type: cell membranes; summary of the method: as §1
[4] = target: Mu-type opioid receptor (Rattus norvegicus, UniProt P33535); test: Binding affinity determined by displacing [3H]DAMGO from Opioid receptor mu 1 in rat brain membranes; type: cell membranes; summary of the method: as §1
[5] = target: T1, Mu-type opioid receptor (Homo sapiens, UniProt P35372); test: Concentration necessary to produce 50% of the Emax value, i.e. to stimulate [35S]GTP-gamma-S, binding to recombinant human Opioid receptor mu 1 expressed in CHO cells; type: functional, cell-based
Summary of the method: (§2)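 Membranes from CHO cells stably expressing human µ, δ or κ opioid receptor, incubated with varying concentrations of compound in a [35S]GTPγS binding assay. Emax is % maximal stimulation of [35S]GTPγS binding. EC50 is the concentration giving 50% of the Emax value. Mean ± SEM.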

[6] = target: T2, Kappa-type opioid receptor (Homo sapiens, UniProt P41145); test: Percent maximal stimulation of [35S]GTP-gamma-S, binding to recombinant human Opioid receptor kappa 1 expressed in CHO cells; type: functional, cell-based; summary of the method: as §2
[7] = test system: Mus musculus; test: Effective dose (sc) required for antinociceptive potency in vivo in the hotplate (HP) test in mice; type: functional
[8] = target: T1, Mu-type opioid receptor; test: Percent maximal stimulation of [35S]GTP-gamma-S, binding to recombinant human Opioid receptor mu 1 expressed in CHO cells; type: functional, cell-based; summary of the method: as §2
[9] = target: T3, Delta-type opioid receptor (Homo sapiens, UniProt P41143); test: Percent maximal stimulation of [35S]GTP-gamma-S, binding to recombinant human opioid receptor delta 1 expressed in CHO cells; type: functional, cell-based; summary of the method: as §2
[10] = test system: Mus musculus; test: Effective dose (sc) required for antinociceptive potency in vivo in the tail-flick (TF) test in mice; type: functional
[11] = target: T3, Delta-type opioid receptor; test: Concentration necessary to produce 50% of the Emax value, i.e. to stimulate [35S]GTP-gamma-S, binding to recombinant human opioid receptor delta 1 expressed in CHO cells; type: functional, cell-based; summary of the method: as §2
[12] = target: T2, Kappa-type opioid receptor; test: Concentration necessary to produce 50% of the Emax value, i.e. to stimulate [35S]GTP-gamma-S, binding to recombinant human Opioid receptor kappa 1 expressed in CHO cells; type: functional, cell-based; summary of the method: as §2
[13] = test system: Mus musculus; test: Effective dose (sc) required for antinociceptive potency in vivo in the paraphenylquinone writhing (PPQ) test in mice; type: functional
[14] = target: T2, Kappa-type opioid receptor; test: Antagonistic activity against recombinant human Opioid receptor kappa 1 expressed in CHO cells when incubated with U69,593; type: functional, cell-based
Summary of the method: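 Membranes from CHO cells stably expressing the human κ opioid receptor, incubated with the agonist U69,593 in the presence of varying concentrations of compound. Antagonist Ke values reported as mean ± SEM.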

[15] = target: T1, Mu-type opioid receptor; conditions: CHO

Sequence of Kappa-type opioid receptor (Rattus norvegicus, UniProt P34975) (P34975 whole entry): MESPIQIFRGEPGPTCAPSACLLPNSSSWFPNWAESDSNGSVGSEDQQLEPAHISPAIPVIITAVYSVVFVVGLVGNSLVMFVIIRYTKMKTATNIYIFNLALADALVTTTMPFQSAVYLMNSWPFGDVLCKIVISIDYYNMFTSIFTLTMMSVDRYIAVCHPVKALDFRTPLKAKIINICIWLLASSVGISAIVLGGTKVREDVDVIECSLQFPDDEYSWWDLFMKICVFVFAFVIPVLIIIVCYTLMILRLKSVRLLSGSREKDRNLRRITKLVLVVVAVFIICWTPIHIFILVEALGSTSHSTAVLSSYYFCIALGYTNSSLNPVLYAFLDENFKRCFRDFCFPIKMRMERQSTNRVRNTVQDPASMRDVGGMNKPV
Sequence of Opioid receptors; mu & delta (Rattus norvegicus) (P33533 whole entry, looked up): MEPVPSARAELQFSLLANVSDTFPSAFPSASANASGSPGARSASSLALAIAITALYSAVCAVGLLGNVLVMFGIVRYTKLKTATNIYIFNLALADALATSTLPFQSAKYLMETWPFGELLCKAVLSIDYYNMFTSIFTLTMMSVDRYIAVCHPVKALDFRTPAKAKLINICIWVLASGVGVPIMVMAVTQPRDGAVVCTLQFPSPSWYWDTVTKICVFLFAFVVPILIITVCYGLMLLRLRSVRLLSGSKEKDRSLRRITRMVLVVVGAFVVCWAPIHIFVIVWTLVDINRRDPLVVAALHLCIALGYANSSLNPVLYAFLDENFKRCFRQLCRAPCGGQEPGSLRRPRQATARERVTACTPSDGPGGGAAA
Sequence of Opioid receptors; mu & delta (Rattus norvegicus) (P33535 whole entry, looked up): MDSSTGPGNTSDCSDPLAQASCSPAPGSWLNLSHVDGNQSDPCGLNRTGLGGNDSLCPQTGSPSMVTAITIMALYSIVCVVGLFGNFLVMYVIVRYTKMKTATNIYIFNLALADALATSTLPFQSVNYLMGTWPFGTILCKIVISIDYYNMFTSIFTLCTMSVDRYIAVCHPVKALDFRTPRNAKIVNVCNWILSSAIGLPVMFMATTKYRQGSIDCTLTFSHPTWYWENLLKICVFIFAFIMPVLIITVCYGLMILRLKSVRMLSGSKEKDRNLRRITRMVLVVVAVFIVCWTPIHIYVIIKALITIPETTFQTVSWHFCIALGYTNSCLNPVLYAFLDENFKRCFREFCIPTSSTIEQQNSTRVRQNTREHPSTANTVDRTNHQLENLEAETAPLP
T2 sequence (P41145 whole entry): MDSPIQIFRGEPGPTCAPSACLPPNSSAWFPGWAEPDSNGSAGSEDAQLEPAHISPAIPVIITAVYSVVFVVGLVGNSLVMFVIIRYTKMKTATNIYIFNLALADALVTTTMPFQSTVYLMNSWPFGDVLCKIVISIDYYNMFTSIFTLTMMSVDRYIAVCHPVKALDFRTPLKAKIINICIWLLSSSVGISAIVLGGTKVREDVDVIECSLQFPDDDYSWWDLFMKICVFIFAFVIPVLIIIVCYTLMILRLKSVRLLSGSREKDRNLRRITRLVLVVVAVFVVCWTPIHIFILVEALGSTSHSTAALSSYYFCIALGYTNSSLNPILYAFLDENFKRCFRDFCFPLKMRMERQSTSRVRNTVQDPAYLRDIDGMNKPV
T3 sequence (P41143 whole entry): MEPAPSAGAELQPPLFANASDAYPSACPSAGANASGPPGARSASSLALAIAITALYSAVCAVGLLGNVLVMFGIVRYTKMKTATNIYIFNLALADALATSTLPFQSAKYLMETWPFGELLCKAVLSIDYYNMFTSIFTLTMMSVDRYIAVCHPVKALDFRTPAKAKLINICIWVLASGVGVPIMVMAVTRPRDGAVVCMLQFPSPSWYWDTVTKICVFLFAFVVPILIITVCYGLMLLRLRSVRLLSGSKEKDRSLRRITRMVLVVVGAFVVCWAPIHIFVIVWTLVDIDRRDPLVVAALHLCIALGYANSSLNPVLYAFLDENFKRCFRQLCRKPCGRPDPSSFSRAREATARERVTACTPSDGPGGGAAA
Sequence of Mu-type opioid receptor (Rattus norvegicus, UniProt P33535) (P33535 whole entry): as the sequence (P33535 whole entry, looked up) above
T1 sequence (P35372 whole entry): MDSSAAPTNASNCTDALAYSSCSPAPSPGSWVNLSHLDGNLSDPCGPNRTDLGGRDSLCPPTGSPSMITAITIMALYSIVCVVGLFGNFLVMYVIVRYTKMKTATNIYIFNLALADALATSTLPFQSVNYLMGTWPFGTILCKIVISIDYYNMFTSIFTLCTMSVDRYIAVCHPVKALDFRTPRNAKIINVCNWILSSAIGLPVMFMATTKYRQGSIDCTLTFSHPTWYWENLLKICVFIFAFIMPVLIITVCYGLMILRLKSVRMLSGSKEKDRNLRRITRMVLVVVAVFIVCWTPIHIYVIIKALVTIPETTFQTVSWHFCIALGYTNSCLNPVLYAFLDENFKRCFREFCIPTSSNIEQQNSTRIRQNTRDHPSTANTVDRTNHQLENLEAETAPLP

SMILES	Selectivity ratio [1]	Ki [2]	Selectivity ratio [3]	Ki [4]	EC50 [5]	Emax [6]	ED50 [7]	Emax [8]	Emax [9]	ED50 [10]	EC50 [11]	EC50 [12]	ED50 [13]	Ke [14]	Ke [15]
CCCCOc1cccc2c1[C@]13CCN(CC4CC4)[C@H](C2)[C@]1(OCCCc1ccccc1)CCC(=O)C3	10	150 µM	16	14.9 µM											
CO[C@@]12CCC(=O)C[C@@]13CCN(CC1CC1)[C@@H]2Cc1cccc(OCCCc2ccccc2)c13	4.8	208 µM	33	43.3 µM											
O=C1CC[C@@]2(OCCCc3ccccc3)[C@H]3Cc4cccc(O)c4[C@@]2(CCN3CC2CC2)C1	15	5.84 µM	13	0.4 µM	0.00347 µM	45.8%	0.04 mg/kg	35%	49%	0.05 mg/kg	0.00791 µM	0.00451 µM	0.0014 mg/kg		
CCCCCCOc1cccc2c1[C@]13CCN(CC4CC4)[C@H](C2)[C@]1(OC)CCC(=O)C3	9.8	441 µM	26	44.9 µM											
COc1cccc2c1[C@]13CCN(CC4CC4)[C@H](C2)[C@]1(OCCCc1ccccc1)CCC(=O)C3	22	7.36 µM	50	0.34 µM	0.00197 µM		0.3 mg/kg	35%	22%	0.28 mg/kg	0.0206 µM	> 10 µM	0.06 mg/kg	2.52 nM	
COc1cccc2c1[C@]13CCN(CC4CC4)[C@H](C2)[C@]1(OC)CCC(=O)C3 [CYPRODIME]	10	109 µM	39	10.6 µM		18.8%		33%	18%		1.1 µM	0.117 µM		26.1 nM	12.4 nM
CCCCOc1cccc2c1[C@]13CCN(CC4CC4)[C@H](C2)[C@]1(OC)CCC(=O)C3	19	261 µM	55	13.8 µM	> 10 µM				22%		1.61 µM	> 10 µM		120 nM	11.1 nM
CO[C@@]12CCC(=O)C[C@@]13CCN(CC1CC1)[C@@H]2Cc1cccc(OCc2ccccc2)c13	4.9	56.8 µM	18	11.6 µM											
CO[C@@]12CCC(=O)[C@]3(C)Oc4c(O)ccc5c4[C@@]31CCN(C)[C@@H]2C5							0.03 mg/kg			0.03 mg/kg			0.009 mg/kg		
O=C1CC[C@@]2(OCCCc3ccccc3)[C@H]3Cc4cccc5c4[C@@]2(CCN3CC2CC2)C1O5 (some centres undefined)	27	22.8 µM	55	0.84 µM	0.0098 µM		0.68 mg/kg	43%	17%	0.187 mg/kg	0.0868 µM	> 10 µM	0.0094 mg/kg	8.54 nM	
